These results are taken from ChEMBL document CHEMBL1123314, “Adriamycin analogues. Preparation and biological evaluation of some N-(trifluoroacetyl)-14-O-[(N-acetylamino)acyl]adriamycin derivatives” (J Med Chem, 1986).

The test system of data set [1] is CCRF-CEM. In words: In vitro antitumor activity in CCRF-CEM culture of human leukemic lymphocytes. Format: functional. As to conditions: read-out: ID50 (the source's name). In outline: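 CCRF-CEM human leukemic lymphoblasts were grown in suspension in Eagle's MEM with 10% fetal bovine serum and exposed to drug continuously for 48 h. ID50 is the concentration giving 50% reduction in growth relative to untreated control cultures.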

A short description of data set [2]: Half-life time of the compound. Format: ADME.
The nature of data set [3]: % hydrolysis in 60 min.
The nature of data set [4]: % hydrolysis in 60 min. This is another data set of the same source.
The test system of data set [5] is Mus musculus. In words: Compound was evaluated in vivo for antileukemic activity in B6D2F1 male mice. Format: functional. In outline:
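P388 leukemia model, run essentially per NCI standard protocols: 10⁶ tumor cells injected ip into B6D2F1 male mice on day 0. Drug given ip once daily for 4 days starting day 1; highest dose tested 50 mg/kg per day. Read-out is percent increase in life span (ILS) versus untreated controls, with long-term survivors (>40 days) noted.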

Turning to `CCCCC(=O)OCC(=O)[C@]1(O)Cc2c(O)c3c(c(O)c2[C@@H](OC2CC(NC(=O)C(F)(F)F)C(O)C(C)O2)C1)C(=O)c1c(OC)cccc1C3=O` (some centres undefined), in data set [1], the IC50 came out at 0.23 µM.

As for `COc1cccc2c1C(=O)c1c(O)c3c(c(O)c1C2=O)C[C@@](O)(C(=O)COC(=O)CC(NC(C)=O)C(=O)O)C[C@@H]3OC1CC(NC(=O)C(F)(F)F)C(O)C(C)O1` (some centres undefined), the IC50 in data set [1] is 1 µM. Further, the half-life in data set [2] is 18 min.

In the case of `COc1cccc2c1C(=O)c1c(O)c3c(c(O)c1C2=O)C[C@@](O)(C(=O)COC(=O)CCC(NC(C)=O)C(N)=O)C[C@@H]3OC1CC(NC(=O)C(F)(F)F)C(O)C(C)O1` (some centres undefined), the IC50 in data set [1] was determined as 0.12 µM. The molecule further had a half-life in data set [2] of 24 min.

As for `COc1cccc2c1C(=O)c1c(O)c3c(c(O)c1C2=O)C[C@@](O)(C(=O)COC(=O)C1CCCN1C(C)=O)C[C@@H]3OC1CC(NC(=O)C(F)(F)F)C(O)C(C)O1` (some centres undefined), the IC50 in data set [1] turned out to be 0.3 µM. Further, the % hydrolysis at 1 h in data set [3] came to 4%.

Take `COc1cccc2c1C(=O)c1c(O)c3c(c(O)c1C2=O)C[C@@](O)(C(=O)COC(=O)CCC(NC(C)=O)C(=O)O)C[C@@H]3OC1CC(NC(=O)C(F)(F)F)C(O)C(C)O1` (some centres undefined): the IC50 in data set [1] stood at 0.16 µM. In data set [2], this molecule gave a half-life of 16 min.

As to `COc1cccc2c1C(=O)c1c(O)c3c(c(O)c1C2=O)C[C@@](O)(C(=O)COC(=O)C(NC(C)=O)C(C)C)C[C@@H]3OC1CC(NC(=O)C(F)(F)F)C(O)C(C)O1` (some centres undefined), the IC50 in data set [1] turned out to be 0.14 µM. For the same molecule, the % hydrolysis at 1 h in data set [4] was determined as 8%.

For `COc1cccc2c1C(=O)c1c(O)c3c(c(O)c1C2=O)C[C@@](O)(C(=O)COC(=O)CNC(=O)c1ccccc1)C[C@@H]3OC1CC(NC(=O)C(F)(F)F)C(O)C(C)O1` (some centres undefined), the IC50 in data set [1] came out at 0.12 µM. The half-life in data set [2] worked out at 3.5 min.

Take `COc1cccc2c1C(=O)c1c(O)c3c(c(O)c1C2=O)C[C@@](O)(C(=O)COC(=O)CNC(C)=O)C[C@@H]3OC1CC(NC(=O)C(F)(F)F)C(O)C(C)O1` (some centres undefined): the IC50 in data set [1] amounted to 0.14 µM. The same molecule came in with a half-life in data set [2] of 10 min. The same molecule gave an ILS in data set [5] of 105%.

Turning to `COc1cccc2c1C(=O)c1c(O)c3c(c(O)c1C2=O)C[C@@](O)(C(=O)COC(=O)C(CCSC)NC(C)=O)C[C@@H]3OC1CC(NC(=O)C(F)(F)F)C(O)C(C)O1` (some centres undefined), in data set [1], the IC50 was 0.83 µM. In data set [2], this molecule displayed a half-life of 38 min. In data set [5], this molecule yielded an ILS of 136%.

In the case of `COc1cccc2c1C(=O)c1c(O)c3c(c(O)c1C2=O)C[C@@](O)(C(=O)COC(=O)C(Cc1ccccc1)NC(C)=O)C[C@@H]3OC1CC(NC(=O)C(F)(F)F)C(O)C(C)O1` (some centres undefined), the IC50 in data set [1] is 0.09 µM. For the same molecule, the half-life in data set [2] is 14 min. Besides, the ILS in data set [5] was 173%.

As for `COc1cccc2c1C(=O)c1c(O)c3c(c(O)c1C2=O)C[C@@](O)(C(=O)COC(=O)C(CC(C)C)NC(C)=O)C[C@@H]3OC1CC(NC(=O)C(F)(F)F)C(O)C(C)O1` (some centres undefined), the IC50 in data set [1] was found to be 0.15 µM. This molecule also yielded a half-life in data set [2] of 65 min.

For the molecule `COc1cccc2c1C(=O)c1c(O)c3c(c(O)c1C2=O)C[C@@](O)(C(=O)COC(=O)C(C)NC(C)=O)C[C@@H]3OC1CC(NC(=O)C(F)(F)F)C(O)C(C)O1` (some centres undefined), in data set [1], the IC50 came out at 0.15 µM. In addition, the half-life in data set [2] stood at 18 min. This molecule also yielded an ILS in data set [5] of 163%.

On to `COc1cccc2c1C(=O)c1c(O)c3c(c(O)c1C2=O)C[C@@](O)(C(=O)CO)C[C@@H]3O[C@H]1C[C@H](N)[C@H](O)[C@H](C)O1` [DOXORUBICIN], for which the IC50 in data set [1] turned out to be 0.03 µM. For the same molecule, in data set [5], the ILS worked out at 145%.
